Consider 1 compound from ChEMBL document CHEMBL4028911, “Discovery of a Small-Molecule Bromodomain-Containing Protein 4 (BRD4) Inhibitor That Induces AMP-Activated Protein Kinase-Modulated Autophagy-Associated Cell Death in Breast Cancer” (J Med Chem, 2017).

Usually IC50 stands for the concentration that gives 50% inhibition.

Calls of active or inactive are those of the source. No cut-off for these calls is given here.

Data set [1] concerns MCF7. In words: Induction of autophagy in human MCF7 cells assessed as cytoplasmic vacuolization at 1.5 uM by electron microscopy. Type of data set: functional, cell-based. The gist of the method: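 MCF-7 (1.5 µM) or MDA-MB-231 (3 µM) cells treated for indicated times. Cytoplasmic vacuoles examined by transmission electron microscopy.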
Data set [2] addresses T1, Bromodomain-containing protein 4 (Homo sapiens, UniProt O60885). Description: Inhibition of BRD4 in human MCF7 cells assessed as induction of AMPKalpha phosphorylation at thr172 at 1.5 uM measured up to 36 hrs by Western blot analysis. The class given is cell-based. The gist of the method:
(§1)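 MCF-7 (1.5 μM) or MDA-MB-231 (3 μM) cells treated for indicated times. Adherent and floating cells lysed in RIPA with 1 mM PMSF. Equal protein run on 10-15% SDS-PAGE, blotted to PVDF, blocked in milk or BSA, HRP/ECL detection. β-actin loading control.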
For orientation: In western blotting, separated proteins are transferred to a membrane and probed.

The subject of data set [3] is MDA-MB-231. Description: Induction of autophagy in GFP-LC3 fused human MDA-MB-231 cells assessed as increase in LC3 puncta at 3 uM by fluorescence microscopy. Type of data set: functional, cell-based. An outline of the steps:
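MCF-7 or MDA-MB-231 cells transfected with eGFP-LC3 plasmid, then treated with 1.5 or 3 µM respectively for 24 h. LC3 puncta viewed by fluorescence microscopy.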

Data set [4] relates to MCF7. Description: Induction of autophagy in human MCF7 cells assessed as increase in LC3B puncta at 1.5 uM after 24 hrs by DAPI-staining based immunocytochemistry. The class given is functional, cell-based. The gist of the method:
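MCF-7 cells treated with 1.5 µM for 24 h and blocked with 1.5% goat serum in PBS. Incubated overnight at 4°C with anti-LC3B (1:200) in PBS/1% BSA, then FITC secondary for 1 h at room temperature. Nuclei counterstained with DAPI; LC3B puncta imaged.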

In data set [5] the test system is MCF7. In words: Induction of autophagy in human MCF7 cells assessed as increase in LC3-2 expression at 1.5 uM by Western blot analysis. The following applies: TDE = time-dependent effect. The class given is functional, cell-based. An outline of the steps: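 MCF-7 (1.5 µM) or MDA-MB-231 (3 µM) cells treated for indicated times. Adherent and floating cells lysed in RIPA with 1 mM PMSF, 4°C for 1 h. Equal protein run on 10-15% SDS-PAGE, transferred to PVDF, blocked with milk or BSA, probed with primary then HRP secondary antibodies, ECL detection; β-actin as loading control.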

In data set [6] the target is Bromodomain-containing protein 3 (Homo sapiens, UniProt Q15059). Description: Inhibition of recombinant human N-terminal GST-tagged BRD3 bromodomain-1 (29 to 145 residues) expressed in Escherichia coli expression system after 120 mins by TR-FRET assay. An outline of the steps:
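TR-FRET bromodomain binding. Recombinant BRD domain, BET ligand and test agent in 20 μl assay buffer with 1% DMSO final. Incubated 120 min at room temperature. Blank lacks BET ligand.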
For orientation: Time-resolved FRET reads energy transfer from a long-lived donor to a nearby acceptor.

Data set [7] relates to MCF7. In words: Antitumor activity against human MCF7 cells xenografted in nude BALB/c mouse assessed as tumor growth inhibition at 25 to 100 mg/kg, ig administered once a day for 24 days measured every 3 days relative to control. The class given is functional. The gist of the method: (§2)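 Female BALB/c nude mice, 6-8 weeks, 20-22 g, injected subcutaneously with 5×10^6 MCF-7 or MDA-MB-231 cells. At 100 mm³ tumor volume (V = L×W²/2), split into four groups: 25, 50 or 100 mg/kg intragastric once daily for 24 or 27 days, or vehicle. Tumor volume and body weight measured every 3 days; tumors excised and weighed at end. MCF-7 n=7, MDA-MB-231 n=6 per group.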
(In general: Xenograft models place foreign cells or tissue in a host animal.)

Data set [8] deals with MDA-MB-231. In words: Antitumor activity against human MDA-MB-231 cells xenografted in ig dosed nude BALB/c mouse assessed as tumor growth inhibition administered once a day for 27 days measured every 3 days relative to control. The class given is functional, organism-based. An outline of the steps: as §2
The subject of data set [9] is Mus musculus. Description: Toxicity in BALB/c mouse xenografted with human MCF7 cells assessed as effect on body weight at 25 to 100 mg/kg, ig administered once a day for 24 days measured every 3 days. The following applies: in vivo, po. The class given is organism-based. An outline of the steps: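 Female BALB/c nude mice (6-8 weeks, 20-22 g) with subcutaneous MCF-7 or MDA-MB-231 xenografts (5×10^6 cells). At 100 mm3, given 25, 50 or 100 mg/kg intragastrically once daily, or vehicle, for 24 or 27 days. Body weight recorded every 3 days. MCF-7 n=7, MDA-MB-231 n=6 per group.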

The test system of data set [10] is Mus musculus. In words: Induction of cleavage of caspase-3 in BALB/c mouse xenografted with human MCF7 cells at 100 mg/kg, ig administered once a day for 24 days by Western blot analysis. The class given is functional, organism-based. An outline of the steps:
(§3)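 Female BALB/c nude mice (6-8 weeks) given 5×10^6 MCF-7 or MDA-MB-231 cells subcutaneously. At 100 mm3 tumours, dosed intragastrically once daily (25, 50, 100 mg/kg, or vehicle) for 24 or 27 days. Excised tumours lysed and probed by western blot for caspase-3 cleavage.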

The test system of data set [11] is Mus musculus. In words: Induction of cleavage of caspase-3 in BALB/c mouse xenografted with human MDA-MB-231 cells at 100 mg/kg, ig administered once a day for 27 days by Western blot analysis. The class given is functional, organism-based. An outline of the steps: as §3
The target of data set [12] is T1, Bromodomain-containing protein 4. Description: Inhibition of BRD4 interaction with AMPK in human MCF7 cells at 1.5 uM by co-immunoprecipitation assay. The class given is cell-based. An outline of the steps:
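Cells lysed in RIPA buffer (40 mM Tris-HCl pH 7.5, 150 mM NaCl, 0.5% NP-40, 5% glycerol, 10 mM NaF, protease inhibitors). Lysates incubated overnight at 4 °C with BRD4 or p53 antibody plus protein A/G beads, washed 3 times, resolved on 10% SDS-PAGE and blotted for AMPKα or p53.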

The species entered for another data set is Homo sapiens. Description: Effect on p53 interaction with AMPK in human MDA-MB-231 cells at 3 uM by co-immunoprecipitation assay. The class given is cell-based. The gist of the method: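 Cells left untreated or treated, then lysed in RIPA (40 mM Tris-HCl pH 7.5, 150 mM NaCl, 0.5% NP-40, protease inhibitors, 5% glycerol, 10 mM NaF). Lysates incubated overnight at 4°C with BRD4 or p53 antibodies plus protein A/G beads, washed 3 times, resolved on 10% SDS-PAGE. Blots probed for p53 and AMPKα; inputs checked for BRD4, p53 and AMPKα.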

For data set [13], the system named is MCF7. In words: Induction of autophagy in human MCF7 cells assessed as induction of autophagic vacuoles at 1.5 uM by MDC-based fluorescence microscopy. The class given is functional, cell-based. The gist of the method:
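MCF-7 cells treated with 1.5 µM for indicated times. Stained with 0.05 mM monodansylcadaverine and autophagic vacuoles observed by fluorescence microscopy.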

For data set [14], the system named is MDA-MB-231. Description: Induction of autophagy in human MDA-MB-231 cells assessed as induction of autophagic vacuoles at 3 uM by MDC-based fluorescence microscopy. The class given is functional, cell-based. An outline of the steps: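 MDA-MB-231 cells exposed to 3 μM for indicated times, stained with 0.05 mM monodansylcadaverine, and autophagic vacuoles viewed by fluorescence microscopy.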

The target in data set [15] is T1, Bromodomain-containing protein 4. In words: Inhibition of BRD4 in human MCF7 cells assessed as reduction in ULK1 protein expression at 1.5 uM up to 36 hrs by Western blot analysis. Type of data set: cell-based. An outline of the steps:
as §1

The target is the same in data set [16]. In words: Inhibition of recombinant human BRD4 bromodomain-2 (342 to 460 residues) expressed in Escherichia coli expression system after 120 mins by TR-FRET assay.

Chain of Bromodomain-containing protein 3 (Q15059 whole entry, the tested form may be a part): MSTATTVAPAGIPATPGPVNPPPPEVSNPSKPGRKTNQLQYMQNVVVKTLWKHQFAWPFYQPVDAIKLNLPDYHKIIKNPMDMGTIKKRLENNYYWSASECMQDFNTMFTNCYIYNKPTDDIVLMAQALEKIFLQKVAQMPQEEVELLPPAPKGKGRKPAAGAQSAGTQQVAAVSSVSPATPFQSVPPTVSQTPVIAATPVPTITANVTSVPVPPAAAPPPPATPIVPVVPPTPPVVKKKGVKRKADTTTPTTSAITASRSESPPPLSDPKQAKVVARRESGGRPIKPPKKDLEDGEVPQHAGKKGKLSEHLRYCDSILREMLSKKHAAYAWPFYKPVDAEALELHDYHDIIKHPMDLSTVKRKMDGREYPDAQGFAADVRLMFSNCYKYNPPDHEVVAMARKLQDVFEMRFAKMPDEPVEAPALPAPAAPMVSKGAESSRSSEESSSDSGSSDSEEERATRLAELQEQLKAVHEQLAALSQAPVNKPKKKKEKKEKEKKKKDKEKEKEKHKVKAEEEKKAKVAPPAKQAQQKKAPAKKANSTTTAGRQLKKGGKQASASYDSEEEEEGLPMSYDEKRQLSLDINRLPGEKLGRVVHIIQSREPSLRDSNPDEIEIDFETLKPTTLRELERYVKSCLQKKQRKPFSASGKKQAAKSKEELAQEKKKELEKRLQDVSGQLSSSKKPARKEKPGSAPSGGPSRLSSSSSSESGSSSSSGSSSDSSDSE

`Cc1cc(-c2nc3sc4c(c3c(=O)[nH]2)CCN(C)C4)cc(C)c1O`: the outcome in the data set on MCF7 [1], in the data set with MDA-MB-231 [3], with MCF7 [4], in the data set on Mus musculus [10], in the data set with Mus musculus [11] and in the data set with MCF7 [13] was Active. In addition, the result in the data set with MDA-MB-231 [14] was Active. The inhibition result in data set [2], in data set [12] and in [15] was “Active” each time. The values for the Activity result in the data set on MCF7 [5] and with Mus musculus [9] were “Tde” and “Non-Toxic”, respectively. Also, the figures for the concentration for half-maximal inhibition (IC50) in [6] and in data set [16] were greater than 100000 nM and 930 nM, respectively. For the same compound, the TGI in the data set with MCF7 [7] is 80%; with MDA-MB-231 [8] it was “Dose-dependent effect”. Moreover, the result in the data set listed under Homo sapiens was inactive.
